# PREPL inhibitor: human PREPL enzyme inhibition; Q4J6C6; recombinant PREPL, fluorescence polarization activity-based probe; inhibition, % at 5.96 µM; hit rate 0.68% among 320,000; AID 2751;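 also: 0% = enzyme with DMSO and 100% = wells lacking enzyme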
# eLon inh: inhibits E. coli Lon protease. P0A9M0. purified E. coli Lon protease, fluorescence polarization. inhibition, % at 7.94 µM. hit rate 0.42% among 360,000; in the data active = inhibition above about 13%, passing the limit was not always enough;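 also: 0% = enzyme with probe and DMSO and 100% = no enzyme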
# TbMetRS inhib: blocks T. brucei methionyl-tRNA synthetase activity; purified T. brucei MetRS, ATP depletion, Kinase-Glo luminescence; inhibition, % at 11.9 µM; hit rate 0.4% among 360,000;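 active = inhibition above a per-plate cutoff of the control wells' mean inhibition plus 3 SD, cut at about 5.5% in these data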;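 also: 0% = DMSO wells median and 100% = median of wells with control inhibitor compound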
#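 Material: parasite MetRS enzyme / Replication: singlicate, one well per compound / Signal: luminescence of leftover ATP / Schedule: 2 h aminoacylation at 25 °C after 15 min preincubation / Medium: HEPES-MgCl2-KCl buffer plus DTT, spermine, BSA, pyrophosphatase / Doses: 11.9 µM single point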
# SKN-1 block: blocks SKN-1 activity in C. elegans. C. elegans VP596 Pgst-4::GFP/RFP ratio, acrylamide-induced, 24 h. inhibition, % at 21.8 µM. hit rate 0.49% among 360,000;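 active = interference check ratio from 0.5 to 1.5 plus GFP to RFP signal ratio inhibition reaching or exceeding a fixed threshold, cut at about 30% in these data, passing the limit was not always enough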
# iPSC survival up: hiPSC single-cell survival enhancement | ATPlite luminescence; 100% = ROCK inhibitor wells, 0% = DMSO | survival enhancement, % at 20 µM | hit rate 0.044% among 360,000 | AID 602274; in the data active = survival enhancement above about 18%;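 also: cells exposed to compounds for 16 hours before the ATP read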
# MT1-MMP act inh: blocks activation of human MT1-MMP; P50281; HT1080 RFP-PRO-GFP cells, GFP/RFP ratio fluorescence, overnight; percent of plate control window, DMSO zero; GFP/RFP ratio change, % at 20 µM; hit rate 0.061% among 360,000;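 active = GFP/RFP ratio change of at least 30% with cell ATP level not reduced by more than half and red fluorescence within 50% of control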
#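 Assay system: HT1080 RFP-PRO-GFP cells | Dosing: 20 µM single dose, 1% DMSO | Incubation: Cells overnight before dosing, compound overnight, 37 °C, 5% CO2 | Evaluation: GFP/RFP fluorescence ratio | Control set: DMSO-only wells and HT1080 RFP-L50D-GFP cell wells as references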
# PREPL confirm: human PREPL inhibition, confirmation; shares compounds with PREPL inhibitor; recombinant PREPL, fluorescence polarization activity probe; inhibition, % at 5.96 µM; hit rate 67% among 2,000;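 also: 0% = protein with DMSO and 100% = wells lacking protein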
# Starred values were filed as active, the others as inactive; nt = no result given. In the library only some 1.8% were active in any assay of this set; here they are far more common. Rule as the data show it, unless noted: active = inhibition above about 43%; inactive = the rest.
SMILES,PREPL inhibitor,eLon inh,TbMetRS inhib,SKN-1 block,iPSC survival up,MT1-MMP act inh,PREPL confirm
CCOC(=O)C[C@H]1c2cc(F)ccc2S(=O)(=O)N1C1CCCC1,1,-12,0,6,6,2,nt
Cc1c(Cl)cccc1NC(=O)COC(=O)c1c2c(nc3ccccc13)CCN(Cc1ccccc1)C2,51*,4,-1,3,6,-13,46*
C[N+](C)(C)c1ccc(/C=N/Nc2nc(Cl)c(C#N)c(Cl)c2Cl)cc1,56*,-27,-1,2,-1,-12,20
Cc1ccc(S(=O)(=O)Nc2ccc3c(c2)CC(=O)N([C@H](C)CO)C[C@H](C)[C@H](CN(C)Cc2ccc4c(c2)OCO4)O3)cc1,51*,-15,0,-6,-2,0,53*
Cc1cc(N2CCN(C)CC2)nc2ccc(NC(=S)N3CCN(c4cccc(Cl)c4)CC3)cc12,47*,0,0,4,-1,6,33
C=CCOc1ccc(C=NNc2ccc(S(=O)(=O)Nc3ccccc3C(=O)O)cc2[N+](=O)[O-])cc1OC,62*,5,0,17,0,13,36
COc1ccc(OC)c(NC(=O)c2cc3n(n2)C(C(F)(F)F)CC(c2ccc4c(c2)OCO4)N3)c1 (centres undefined),43,13,0,-1,0,-5,nt
O=C(NC1CCS(=O)(=O)C1)c1cccc(S(=O)(=O)N2CCCC2)c1 (centres undefined),1,2,0,-1,2,-1,nt
CCNc1ccccc(-c2ccc3ccccc3n2)c1=O,13,-13,0,10,0,-1,nt
CC1(C)CC(=O)C2(CC3=C(CC(C)(C)CC3=O)O2)C(=O)C1,-5,-3,0,-10,-2,-4,nt
CC(NC(=O)c1cccs1)c1nnc(SCc2ccc(Cl)cc2Cl)n1C (centres undefined),43*,-4,0,-1,11,-1,39
Cc1ccc(C(=O)Nc2ccc(Br)cc2)cc1S(=O)(=O)Nc1ccccn1,43*,-4,0,3,0,2,37
O=C(COC(=O)c1ccc(Cl)c(S(=O)(=O)N2CCCC2)c1)NCc1ccccc1,6,7,0,-6,-2,1,nt
Cc1cc(N/N=C/c2c[nH]c3ccccc23)c2ccccc2n1,7,4,0,1,-1,-1,nt
Cc1nc2ccccn2c1C(=O)NN,1,-3,0,15,-1,-1,nt
COc1ccccc1NC(=O)Nc1nc2ccc(S(N)(=O)=O)cc2s1,-4,-32,0,13,0,1,nt
N/C(=N\OC(=O)COc1ccc(Cl)cc1Br)c1cccnc1,-4,5,2,4,0,-1,nt
C#CCOCCOCCOCCNc1nc(N2CCN(C(=O)CCCCCCCCCCNC(=O)[C@@H](CCSC)n3cc(CCO)nn3)CC2)nc(N2CCN(C(=O)CCCCCCCCCCNC(=O)[C@H](CO)n3cc(CCCCCN)nn3)CC2)n1,48*,-3,0,-15,1,8,49*
C#CCOCCOCCOCCNc1nc(N2CCN(C(=O)[C@H](Cc3ccc(O)cc3)n3cc([C@@H](N)C(C)CC)nn3)CC2)nc(N2CCN(C(=O)[C@H](Cc3cc4ccccc4[nH]3)n3cc([C@@H](N)Cc4ccc(O)cc4)nn3)CC2)n1 (some centres undefined),53*,nt,nt,nt,nt,nt,48*
COc1cc(/C=C2/SC(=S)N(Cc3ccccc3)C2=O)ccc1OCC(=O)O,-13,-33,-1,-4,1,6,nt
CCOC(=O)c1[nH]c2ccc(OC)cc2c1NC(=S)N1CCN(c2cccc(Cl)c2)CC1,40,-5,0,2,-2,4,nt
CN1CCN(C(=O)C2=C[C@@H](c3ccccc3)C[C@@H](OCc3ccc(CO)cc3)O2)CC1,46*,1,0,19,-2,-1,49*
CCOC(=O)C1CCN(Cc2cc(=O)oc3c(C)c(C)ccc23)CC1,44*,3,0,12,1,1,35
O=C(N/N=C/c1ccc(OC(=O)c2ccccc2)c([N+](=O)[O-])c1)c1ccc(O)cc1,2,2,0,-16,4,3,nt
COc1cccc(-c2ccc(SCC(=O)NC3CCCCC3)nn2)c1,44*,-2,0,-4,0,-1,43

# High-throughput results: PubChem BioAssay, several laboratories
